8 compounds from ChEMBL document CHEMBL1122664, “Synthesis and evaluation of 19-aza- and 19-aminoandrostenedione analogues as potential aromatase inhibitors” (J Med Chem, 1984) can be followed below.

The target of data set [1] is T1, Aromatase (Homo sapiens, UniProt P11511).
T1 sequence (P11511 whole entry): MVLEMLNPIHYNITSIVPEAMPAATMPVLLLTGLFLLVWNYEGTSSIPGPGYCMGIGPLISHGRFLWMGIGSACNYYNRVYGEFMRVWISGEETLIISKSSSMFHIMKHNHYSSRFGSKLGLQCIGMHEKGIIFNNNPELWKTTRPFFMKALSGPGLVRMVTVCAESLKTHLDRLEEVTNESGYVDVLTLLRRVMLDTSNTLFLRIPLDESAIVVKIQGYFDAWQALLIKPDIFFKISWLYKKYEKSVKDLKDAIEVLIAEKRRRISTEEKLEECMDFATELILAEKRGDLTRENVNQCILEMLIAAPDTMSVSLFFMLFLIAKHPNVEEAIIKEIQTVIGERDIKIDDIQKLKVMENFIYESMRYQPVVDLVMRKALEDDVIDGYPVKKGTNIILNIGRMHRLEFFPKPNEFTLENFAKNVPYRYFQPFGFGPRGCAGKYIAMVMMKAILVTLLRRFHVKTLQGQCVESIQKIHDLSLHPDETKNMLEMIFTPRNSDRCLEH
The data set can be described thus: Inhibition of 0.25 uM [1-3H]-androst-4-ene-3,17-dione binding to Cytochrome P450 19A1. An outline of the steps: (§1)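 Tritiated water release assay using lyophilized, twice-washed human term placental microsomes (0.1 mg protein) with [1-³H]androstenedione at 0.25 μM (5 × KM) and inhibitor at 0.25 or 1.25 μM. NADPH-generating system in 10 mM K phosphate with KCl, EDTA and DTT; 15 min at 25 °C. Stopped with CHCl₃; charcoal-treated aqueous ³H₂O counted. Triplicates; % inhibition versus concurrent controls.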

Data set [2] has as its target T1, Aromatase. The data set can be described thus: Inhibition of 1.25 uM [1-3H]-androst-4-ene-3,17-dione binding to Cytochrome P450 19A1. The essentials:
as §1

Where “and” joins values, the source holds several entries; their conditions need not be identical. Equal values may be shown once.

A word on the Inhibition: it is the percentage by which the read-out fell short of the control. Consider `C[C@]12CCC(=O)C=C1C[C@@H](Sc1ccc(N)cc1)[C@@H]1[C@@H]2CC[C@]2(C)C(=O)CC[C@@H]12`, for which the figures for the Inhibition on Aromatase [1] and on Aromatase [2] were 54.8% and 83.1%, respectively.
Taken in the same sequence, the figures for `COC(=O)N[C@]12CCC(=O)C=C1CC[C@H]1[C@@H]3CCC(=O)[C@@]3(C)CC[C@@H]12` were < 2% and < 2%.
As to `C[C@]12CC[C@H]3[C@@H](CCC4=CC(=O)CC[C@@]43CNC(=O)C(F)(F)F)[C@@H]1CCC2=O`, the Inhibition on Aromatase [1] was 2.5%; at Aromatase [2], 11.4%.
`C[C@]12CC[C@H]3[C@@H](CCC4=CC(=O)CC[C@@]43/C=N\O)[C@@H]1CCC2=O`: the Inhibition at Aromatase [1] stood at 8.6%; on Aromatase [2], 4.1%.
Taken in the same sequence, the figures for `CC(=O)NC[C@]12CCC(=O)C=C1CC[C@@H]1[C@@H]2CC[C@]2(C)C(=O)CC[C@@H]12` were < 2% and 13.2%.
Consider `C[C@]12CC[C@H]3[C@@H](CCC4=CC(=O)CC[C@@]43N)[C@@H]1CCC2=O`, for which the Inhibition on Aromatase [1] was 9.4% and 6.9%; on Aromatase [2], 19.2% and 10.9%.
On to `C[C@]12CC[C@H]3[C@@H](CCC4=CC(=O)CC[C@@]43N=C=O)[C@@H]1CCC2=O`, for which the Inhibition at Aromatase [1] and on Aromatase [2] was < 2% throughout.
As for `C[C@]12CCC(=O)C(O)=C1CC[C@@H]1[C@@H]2CC[C@]2(C)C(=O)CC[C@@H]12` [FORMESTANE], the Inhibition at Aromatase [1] is on record as 50.1%; at Aromatase [2], 81.6%.
